Compound activity: PubChem, The Scripps Research Institute Molecular Screening Center
LEDGF integ inh – blocks HIV-1 LEDGF/p75-dependent DNA integration | inhibition, % at 3.7 µM | TR-FRET IN-LEDGF/p75 DNA integration, Eu/Cy5 | AID 743269 | 370,000 tested, 0.64% active;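 active means inhibition above the screen-wide mean plus 3 SD, cut at about 13% in these data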;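 further: signal is the Cy5 over europium emission ratio at 671 and 618 nm; 0% = plate median of compound wells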
TDP2 inh – TDP2 (human) inhibition, absorbance primary screen; recombinant TDP2, T5PNP hydrolysis, p-nitrophenol absorbance 415 nm; inhibition, % at 12.8 µM; 370,000 tested, 0.34% active; AID 720702;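 active means inhibition above the mean of all tested compounds plus 3 SD, set per campaign, cut at about 25% in these data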;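 further: 0% = DMSO with enzyme and 100% = buffer with substrate but no TDP2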
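Read-out basis: percent inhibition. System: recombinant human TDP2. Buffer or medium: Mg2+-containing Tris-HCl buffer, pH 7.5. Repeats: single replicate. Timing: reaction 2 h, 37 °C. Benchmarks: high control without enzyme, low control DMSO plus TDP2. Probe or stimulus: 5 mM T5PNP. Doses: 12.8 µM only. Measured by: epi absorbance of p-nitrophenol freed from T5PNP by hydrolysis.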
UHRF1 binding – human UHRF1 methylated DNA binding inhibitors | Q96T88 | UHRF1 binding to methylated oligo, TR-FRET | inhibition, % at 4.4 µM | 370,000 tested, 0.75% active | AID 687016; in the data active means inhibition above about 21%;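 further: UHRF1 SRA domain binding a hemimethylated CpG hairpin DNA probe; 0% = median of test compound wells and 100% = reference inhibitor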
Target sequence (Q96T88 whole entry, looked up, the tested form may be a part): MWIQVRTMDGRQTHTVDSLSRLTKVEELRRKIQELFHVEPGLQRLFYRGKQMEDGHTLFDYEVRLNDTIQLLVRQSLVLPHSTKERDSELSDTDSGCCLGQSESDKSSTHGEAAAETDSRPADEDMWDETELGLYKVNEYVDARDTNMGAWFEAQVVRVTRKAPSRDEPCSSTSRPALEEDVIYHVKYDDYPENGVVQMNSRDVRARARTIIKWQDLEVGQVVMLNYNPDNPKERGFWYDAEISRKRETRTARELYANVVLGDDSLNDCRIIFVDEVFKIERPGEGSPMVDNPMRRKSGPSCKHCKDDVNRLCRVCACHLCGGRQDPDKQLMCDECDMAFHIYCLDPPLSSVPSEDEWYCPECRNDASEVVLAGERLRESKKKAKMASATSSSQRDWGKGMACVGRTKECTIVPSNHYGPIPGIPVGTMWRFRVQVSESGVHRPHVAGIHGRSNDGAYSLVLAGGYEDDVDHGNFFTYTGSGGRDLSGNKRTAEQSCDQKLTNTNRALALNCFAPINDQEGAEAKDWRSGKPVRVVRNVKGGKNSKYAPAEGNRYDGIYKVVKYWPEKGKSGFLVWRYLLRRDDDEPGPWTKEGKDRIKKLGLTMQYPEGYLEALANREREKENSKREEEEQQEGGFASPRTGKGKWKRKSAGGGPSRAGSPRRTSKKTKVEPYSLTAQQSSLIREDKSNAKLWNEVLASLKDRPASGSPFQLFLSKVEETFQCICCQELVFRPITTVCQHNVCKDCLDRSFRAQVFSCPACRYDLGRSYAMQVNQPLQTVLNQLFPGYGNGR
core dimer inh – HCV core protein dimerization inhibition | TR-FRET GST/Flag-core106 dimerization, 1536-well | 300,000 tested, 0.33% active | inhibition, % at 5 µM;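 active means inhibition above the mean of all tested compounds plus 3 SD, set per screening campaign, cut at about 45% in these data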
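Assay system: GST-tagged and Flag-tagged HCV core protein residues 1-106 / Times: compound-protein-antibody incubation 4 h at 22.5 °C / Signal: time-resolved FRET, ex 340 nm, em 617 and 671 nm / Evaluation: % inhibition based on acceptor/donor emission ratio / Benchmarks: wells lacking GST-core106 and wells with excess unlabelled core106 / Repeats: singlicate, one well per compound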
MBD2 DNA inh – inhibitors of human MBD2 binding to methylated oligonucleotide. TR-FRET. 370,000 tested, 0.31% active. inhibition, % at 4.4 µM. AID 686964. Q9UBB5; in the data active means inhibition above about 13%
The depositor's hits bear a star; . = no result given. This is a sample that favours compounds with a hit; in the whole collection about 1.8% have one here.

SMILES	LEDGF integ inh	TDP2 inh	UHRF1 binding	core dimer inh	MBD2 DNA inh
CC(=O)NC(Cc1ccc2c(c1)OCO2)C(=O)N1CCCC1 (configuration not stated)	-3.5	-6.1	3.5	.	6.6
CCOC(=O)c1c(/N=C/c2ccc(C)cc2O)sc2c1CCC2	-1.1	21.5	-0.3	-16.0	-3.6
Cc1ccc(N2C(=O)N(CC(=O)Nc3cc(Cl)ccc3C)C(=O)C2C)cc1 (configuration not stated)	-3.7	-0.4	6.0	2.1	5.2
COc1ccc(/C(C)=N/Nc2ncc(Cl)cc2Cl)c(O)c1	0.8	-1.7	24.4*	-2.4	6.3
Oc1ccc(N=Cc2ccc(-c3cccs3)s2)cc1	46.6*	8.5	10.6	-15.3	-5.0
COc1ccc(-n2c(N)c(C(=O)NCc3ccco3)c3nc4ccccc4nc32)cc1OC	3.8	-2.7	47.0*	9.5	-1.3
CCN(CC)S(=O)(=O)c1ccc(C(=O)NNC(=O)C2COc3ccccc3O2)cc1 (configuration not stated)	5.9	4.1	-1.1	.	-2.2
COc1cc(O)ccc1C=O	-3.3	1.1	27.4*	-4.1	2.0
Cc1ccc(-n2c(-c3nn(C)cc3Cl)n[nH]c2=S)cc1	1.5	-7.8	21.1*	-11.4	3.1
CN[C@H]1C[C@H]2c3[nH]c4cccc(-c5ccc6c(c5)OCO6)c4c3CCN2C[C@H]1[C@H](C)O	-2.6	4.0	-2.5	.	0.5
O=C(CSc1nnnn1-c1ccccc1)NC(=O)NCc1ccco1	11.9	-18.3	16.1	60.1*	4.0
C#Cc1ccc([C@@H]2C=C(C(=O)NCc3ccccc3)O[C@H](OCc3ccc(CO)cc3)C2)cc1	2.3	3.8	2.6	47.1*	1.8
N#CC1=C(c2ccccc2)/C(=C/c2ccccc2)OC1=O	-0.4	20.7	-2.4	14.1	2.0
CC1=NN(c2cccc([N+](=O)[O-])c2)C(=O)C1	0.1	6.8	-5.1	0.8	-1.1
COc1ccc(C=Nn2c(-c3ccc(F)cc3)n[nH]c2=S)cc1OCc1ccccc1	-1.3	9.5	-2.5	.	-2.7
COC(=O)[C@]12C[C@H](CC(=O)NCCCCc3ccccc3)C(=O)N(Cc3ccc(Cl)cc3Cl)C1=C[C@H](COCc1ccccc1)O[C@@H]2C	-1.5	-5.2	1.0	.	-1.6
CC1(C)Cc2c(c(=S)nc(-c3ccccc3)n2Cc2cccnc2)CO1	1.4	-0.5	18.6	8.8	-0.2
CN(Cc1ccncc1)C(=O)[C@@H]1CCCN1C(=O)[C@@H]1CCCN1	-3.8	1.1	21.7*	.	4.5
c1ccc(-c2csc(NC3=NCCCCC3)n2)cc1	1.6	-5.6	2.9	-0.8	5.1
Cc1cc(C)c(-c2csc(NC(=O)C3=NN(c4ccccc4)C(=O)CC3)n2)c(C)c1	0.9	3.8	-2.7	46.2*	3.7
CC[C@H](C)/C=C(C)/C=C/C1=CC2=CC(=O)[C@]3(C)OC(=O)[C@@H](C(C)=O)[C@@H]3C2=CO1	5.9	-3.9	1.1	56.4*	2.6
CCn1c(SCC(N)=O)nc2ccccc2c1=O	-1.6	2.9	25.0*	-0.1	4.4
CCN(C[C@H]1[C@@H](c2ccc(C3=CCCC3)cc2)[C@H](CO)N1c1nc(C)c(C)s1)S(=O)(=O)c1ccccc1[N+](=O)[O-]	-2.1	-0.2	2.1	.	4.5
CC(C)N1CCC(N2CCN(Cc3cccc4nonc34)CC2CCO)CC1 (configuration not stated)	-12.6	6.2	78.7*	-2.4	-2.0
COc1ccc(NC(=O)Nc2c[nH]c(=O)[nH]c2=O)cc1	2.9	2.9	-3.5	1.8	1.6
SMILES	LEDGF integ inh	TDP2 inh	UHRF1 binding	core dimer inh	MBD2 DNA inh
Cc1cc(C)cc(-c2c(C(=O)c3ccc(Br)cc3)[nH]c(N)c2C(=O)NCc2ccc(Cl)cc2)c1	-3.7	-0.1	-0.1	.	3.2
CC(c1ccc(NC(=O)OC(C)(C)C)cc1)c1cn(C)c2ccccc12 (configuration not stated)	-1.6	-6.6	1.0	.	-8.2
COc1ccc(CCNC(=O)c2cc3c(=O)n4ccccc4nc3n(CCCN3CCOCC3)c2=N)cc1	-0.2	-19.6	23.6*	10.0	-4.5
CCn1c(=O)n(CC(=O)N2CCCC2)c(=O)c2ccccc21	2.9	4.6	-1.9	.	0.5
Cc1[nH]n(-c2ccccc2)c(=O)c1C(c1ccccc1C(=O)O)c1c(C)[nH]n(-c2ccccc2)c1=O	-1.7	1.7	-0.7	-1.3	1.8
CC1=C(C(=O)N(C)C)CC(CC(=O)NCCc2ccccn2)C(=O)N1Cc1ccc(C(C)(C)C)cc1 (configuration not stated)	-0.9	-6.6	20.9*	.	5.0
